Reference: ChEMBL document CHEMBL1147105, “In vitro and in vivo activities of PD 0305970 and PD 0326448, new bacterial gyrase/topoisomerase inhibitors with potent antibacterial activities versus multidrug-resistant gram-positive and fastidious organism groups” (2007)
≈ marks a conversion by molar mass, not a printed value.

What was measured:
Enterococcus faecalis [1] = test: Antibacterial activity against beta-lactamase positive Enterococcus faecalis; assay type: functional
Method in brief: (§1)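 MIC by CLSI broth microdilution for nonfastidious organisms, in cation-adjusted Mueller-Hinton broth incubated at 35°C.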

Enterococcus faecium [2] = test: Antibacterial activity against VanA-resistant Enterococcus faecium; assay type: functional
Method in brief: (§2)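 Broth microdilution MIC per CLSI guidelines, incubated at 35°C. Cation-adjusted Mueller-Hinton broth for nonfastidious organisms and staphylococci. Streptococci tested in the same broth with 3% lysed horse blood. Anaerobes tested in supplemented Brucella broth inside an anaerobe chamber (5% CO2, 5% H2, 90% N2), read after 48 h. Strains were mainly recent clinical isolates with confirmed identity.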

Enterococcus faecium [3] = test: Antibacterial activity against VanB-resistant Enterococcus faecium; assay type: functional; method in brief: as §2
Corynebacterium sp. = test: Antibacterial activity against Corynebacterium sp.; assay type: functional
Method in brief: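 Broth microdilution MIC following CLSI guidelines, in cation-adjusted Mueller-Hinton broth containing 3% lysed horse blood, incubated at 35°C. Clinical isolates with identity confirmed. Reported as MIC range, MIC50 and MIC90.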

Haemophilus influenzae [4] = test: Antibacterial activity against beta-lactamase negative Haemophilus influenzae; assay type: functional
Method in brief: (§3)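 Broth microdilution MIC following CLSI guidelines, in Haemophilus test medium at 35°C.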

Haemophilus influenzae [5] = test: Antibacterial activity against beta-lactamase positive Haemophilus influenzae; assay type: functional; method in brief: as §3
Legionella pneumophila = test: Antibacterial activity against Legionella pneumophila; assay type: functional
Method in brief: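 Broth microdilution MIC per CLSI guidelines, run in buffered yeast extract α-ketoglutarate broth at 35°C and read after 48 h.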

Neisseria gonorrhoeae = test: Antibacterial activity against Neisseria gonorrhoeae; assay type: functional
Method in brief: (§4)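 MIC by broth microdilution in gonococcal broth, incubated at 35°C in 5% CO2. Reported as MIC range, MIC50 and MIC90.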

Citrobacter koseri = test: Antibacterial activity against Citrobacter diversus; assay type: functional
Method in brief: (§5)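 Broth microdilution MIC following CLSI guidelines, in cation-adjusted Mueller-Hinton broth, incubated at 35°C. Recent clinical isolates and reference strains, with identity confirmed by automated and standard microbiological methods. Results reported as MIC range, MIC50 and MIC90.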

Klebsiella aerogenes = test: Antibacterial activity against Enterobacter aerogenes; assay type: functional; method in brief: as §5
Enterobacter cloacae = test: Antibacterial activity against Enterobacter cloacae; assay type: functional; method in brief: as §5
Escherichia coli = test: Antibacterial activity against Escherichia coli; assay type: functional; method in brief: as §5
Klebsiella pneumoniae [6] = test: Antibacterial activity against Klebsiella pneumoniae; assay type: functional; method in brief: as §5
Klebsiella pneumoniae [7] = test: Antibacterial activity against beta-lactamase positive Klebsiella pneumoniae; assay type: functional; method in brief: as §1
Morganella morganii = test: Antibacterial activity against Morganella morganii; assay type: functional; method in brief: as §5
Proteus mirabilis = test: Antibacterial activity against Proteus mirabilis; assay type: functional; method in brief: as §5
Proteus vulgaris = test: Antibacterial activity against Proteus vulgaris; assay type: functional; method in brief: as §5
Salmonella typhimurium = test: Antibacterial activity against Salmonella enterica serovar Typhimurium; assay type: functional, Salmonella enterica subsp. enterica serovar Typhimurium; method in brief: as §5
Shigella sonnei = test: Antibacterial activity against Shigella sonnei; assay type: functional; method in brief: as §5
Serratia marcescens = test: Antibacterial activity against Serratia marcescens; assay type: functional; method in brief: as §5
Acinetobacter sp. = test: Antibacterial activity against Acinetobacter sp.; assay type: functional; method in brief: as §5
Pseudomonas aeruginosa = test: Antibacterial activity against Pseudomonas aeruginosa; assay type: functional; method in brief: as §5
[8] = tested on: Stenotrophomonas maltophilia; test: Antibacterial activity against Stenotrophomonas maltophilia; assay type: functional; method in brief: as §5
Fusobacterium sp. = test: Antibacterial activity against Fusobacterium sp.; assay type: functional
Method in brief: (§6)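 Anaerobic broth microdilution MIC following CLSI guidelines, in supplemented Brucella broth. Run in an anaerobe chamber under 5% CO2, 5% H2 and 90% N2 at 35°C, and read after 48 h. Reported as MIC range, MIC50 and MIC90.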

[9] = tested on: Peptostreptococcus anaerobius; test: Antibacterial activity against Peptostreptococcus anaerobius; assay type: functional; method in brief: as §6
Finegoldia magna = test: Antibacterial activity against Peptostreptococcus magnus; assay type: functional; method in brief: as §6
Streptococcus pyogenes = test: Antibacterial activity against Streptococcus pyogenes; assay type: functional
Method in brief: (§7)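 Broth microdilution MIC following CLSI guidelines, in cation-adjusted Mueller-Hinton broth with 3% lysed horse blood. Plates incubated at 35°C. Clinical isolates and reference strains, with identity confirmed by standard microbiological methods.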

Clostridium perfringens = test: Antibacterial activity against Clostridium perfringens; assay type: functional; method in brief: as §2
Staphylococcus aureus [10] = test: Antibacterial activity against oxacillin-resistant Staphylococcus aureus; assay type: functional; method in brief: as §2
Staphylococcus aureus [11] = test: Antibacterial activity against oxacillin and levofloxacin-resistant Staphylococcus aureus; assay type: functional; method in brief: as §2
Staphylococcus aureus [12] = test: Antibacterial activity against vancomycin-intermediate Staphylococcus aureus; assay type: functional; method in brief: as §2
[13] = tested on: Staphylococcus epidermidis; test: Antibacterial activity against oxacillin-susceptible Staphylococcus epidermidis; assay type: functional; method in brief: as §1
[14] = tested on: Staphylococcus epidermidis; test: Antibacterial activity against oxacillin-resistant Staphylococcus epidermidis; assay type: functional; method in brief: as §2
Streptococcus equinus = test: Antibacterial activity against Streptococcus bovis; assay type: functional; method in brief: as §7
Streptococcus pneumoniae [15] = test: Antibacterial activity against penicillin-susceptible Streptococcus pneumoniae; assay type: functional; method in brief: as §2
Streptococcus pneumoniae [16] = test: Antibacterial activity against penicillin-intermediate resistant Streptococcus pneumoniae; assay type: functional; method in brief: as §2
Streptococcus pneumoniae [17] = test: Antibacterial activity against penicillin-resistant Streptococcus pneumoniae; assay type: functional; method in brief: as §2
Streptococcus pneumoniae [18] = test: Antibacterial activity against levofloxacin-resistant Streptococcus pneumoniae; assay type: functional; method in brief: as §2
Enterococcus faecalis [19] = test: Antibacterial activity against VanA-resistant Enterococcus faecalis; assay type: functional; method in brief: as §2
Prevotella buccae = test: Antibacterial activity against Prevotella buccae; assay type: functional; conditions: Segatella buccae; method in brief: as §6
Prevotella corporis = test: Antibacterial activity against Prevotella corporis; assay type: functional; method in brief: as §6
[20] = tested on: Prevotella melaninogenica; test: Antibacterial activity against Prevotella melaninogenica; assay type: functional; method in brief: as §6
Prevotella sp. = test: Antibacterial activity against Prevotella sp.; assay type: functional; method in brief: as §6
Neisseria meningitidis = test: Antibacterial activity against Neisseria meningitidis; assay type: functional; method in brief: as §4
Streptococcus salivarius = test: Antibacterial activity against Streptococcus salivarius; assay type: functional; method in brief: as §7
Streptococcus mitis = test: Antibacterial activity against Streptococcus mitis; assay type: functional; method in brief: as §7
[21] = tested on: Parabacteroides distasonis; test: Antimicrobial activity against Bacteroides distasonis; assay type: functional
Method in brief: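 Anaerobic broth microdilution MIC following CLSI guidelines, in supplemented Brucella broth. Incubated at 35°C in a chamber under 5% CO2, 5% H2 and 90% N2. Read after 48 h.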

## C[C@H]1NCc2cc(-c3ccc4c(=O)c(C(=O)O)cn(C5CC5)c4c3OC(F)F)ccc21 [GARENOXACIN]
Enterococcus faecalis [1]
  MIC: 0.125 µg/mL (≈ 0.293 µM)
Enterococcus faecium [2]
  MIC50: 8 µg/mL (≈ 18.8 µM)
  MIC90: 16 µg/mL (≈ 37.5 µM)
Enterococcus faecium [3]
  MIC: 4 µg/mL (≈ 9.38 µM)
Corynebacterium sp.
  MIC50: 0.25 µg/mL (≈ 0.586 µM)
  MIC90: 64 µg/mL (≈ 150 µM)
Haemophilus influenzae [4]
  MIC50: 0.008 µg/mL (≈ 0.0188 µM)
  MIC90: 0.03 µg/mL (≈ 0.0704 µM)
Haemophilus influenzae [5]
  MIC50: 0.015 µg/mL (≈ 0.0352 µM)
  MIC90: 0.03 µg/mL (≈ 0.0704 µM)
Legionella pneumophila
  MIC50: 0.002 µg/mL (≈ 0.00469 µM)
  MIC90: 0.008 µg/mL (≈ 0.0188 µM)
Neisseria gonorrhoeae
  MIC50: 0.004 µg/mL (≈ 0.00938 µM)
  MIC90: 0.004 µg/mL (≈ 0.00938 µM)
Citrobacter koseri
  MIC50: 0.125 µg/mL (≈ 0.293 µM)
  MIC90: 0.25 µg/mL (≈ 0.586 µM)
Klebsiella aerogenes
  MIC50: 2 µg/mL (≈ 4.69 µM)
  MIC90: > 64 µg/mL
Enterobacter cloacae
  MIC50: 0.125 µg/mL (≈ 0.293 µM)
  MIC90: 2 µg/mL (≈ 4.69 µM)
Escherichia coli
  MIC50: 0.06 µg/mL (≈ 0.141 µM)
  MIC90: 1 µg/mL (≈ 2.35 µM)
Klebsiella pneumoniae [6]
  MIC50: 0.25 µg/mL (≈ 0.586 µM)
  MIC90: 1 µg/mL (≈ 2.35 µM)
Klebsiella pneumoniae [7]
  MIC50: 1 µg/mL (≈ 2.35 µM)
  MIC90: 64 µg/mL (≈ 150 µM)
Morganella morganii
  MIC50: 2 µg/mL (≈ 4.69 µM)
  MIC90: 32 µg/mL (≈ 75 µM)
Proteus mirabilis
  MIC50: 0.5 µg/mL (≈ 1.17 µM)
  MIC90: 16 µg/mL (≈ 37.5 µM)
Proteus vulgaris
  MIC: 0.25 µg/mL (≈ 0.586 µM)
Salmonella typhimurium
  MIC50: 0.03 µg/mL (≈ 0.0704 µM)
  MIC90: 0.125 µg/mL (≈ 0.293 µM)
Shigella sonnei
  MIC50: 0.03 µg/mL (≈ 0.0704 µM)
  MIC90: 0.125 µg/mL (≈ 0.293 µM)
Serratia marcescens
  MIC50: 1 µg/mL (≈ 2.35 µM)
  MIC90: 8 µg/mL (≈ 18.8 µM)
Acinetobacter sp.
  MIC50: 0.125 µg/mL (≈ 0.293 µM)
  MIC90: 16 µg/mL (≈ 37.5 µM)
Pseudomonas aeruginosa
  MIC50: 2 µg/mL (≈ 4.69 µM)
  MIC90: > 64 µg/mL
[8]
  MIC50: 4 µg/mL (≈ 9.38 µM)
  MIC90: 8 µg/mL (≈ 18.8 µM)
Fusobacterium sp.
  MIC: 0.125 µg/mL (≈ 0.293 µM)
[9]
  MIC: 0.015 µg/mL (≈ 0.0352 µM)
Finegoldia magna
  MIC: 0.015 µg/mL (≈ 0.0352 µM)
Streptococcus pyogenes
  MIC50: 0.125 µg/mL (≈ 0.293 µM)
  MIC90: 0.25 µg/mL (≈ 0.586 µM)
Clostridium perfringens
  MIC50: 0.5 µg/mL (≈ 1.17 µM)
  MIC90: 1 µg/mL (≈ 2.35 µM)
Staphylococcus aureus [10]
  MIC50: 2 µg/mL (≈ 4.69 µM)
  MIC90: 2 µg/mL (≈ 4.69 µM)
Staphylococcus aureus [11]
  MIC50: 2 µg/mL (≈ 4.69 µM)
  MIC90: 4 µg/mL (≈ 9.38 µM)
Staphylococcus aureus [12]
  MIC: 1 µg/mL (≈ 2.35 µM)
[13]
  MIC: 0.06 µg/mL (≈ 0.141 µM)
[14]
  MIC50: 2 µg/mL (≈ 4.69 µM)
  MIC90: 32 µg/mL (≈ 75 µM)
Streptococcus equinus
  MIC50: 0.25 µg/mL (≈ 0.586 µM)
  MIC90: 0.25 µg/mL (≈ 0.586 µM)
Streptococcus pneumoniae [15]
  MIC50: 0.125 µg/mL (≈ 0.293 µM)
  MIC90: 0.125 µg/mL (≈ 0.293 µM)
Streptococcus pneumoniae [16]
  MIC50: 0.25 µg/mL (≈ 0.586 µM)
  MIC90: 0.25 µg/mL (≈ 0.586 µM)
Streptococcus pneumoniae [17]
  MIC50: 0.03 µg/mL (≈ 0.0704 µM)
  MIC90: 0.125 µg/mL (≈ 0.293 µM)
Streptococcus pneumoniae [18]
  MIC50: 1 µg/mL (≈ 2.35 µM)
  MIC90: 2 µg/mL (≈ 4.69 µM)
Enterococcus faecalis [19]
  MIC: 2 µg/mL (≈ 4.69 µM)
Prevotella buccae
  MIC50: 0.25 µg/mL (≈ 0.586 µM)
  MIC90: 1 µg/mL (≈ 2.35 µM)
Prevotella corporis
  MIC50: 0.25 µg/mL (≈ 0.586 µM)
  MIC90: 1 µg/mL (≈ 2.35 µM)
[20]
  MIC50: 0.25 µg/mL (≈ 0.586 µM)
  MIC90: 1 µg/mL (≈ 2.35 µM)
Prevotella sp.
  MIC50: 0.25 µg/mL (≈ 0.586 µM)
  MIC90: 1 µg/mL (≈ 2.35 µM)
Neisseria meningitidis
  MIC50: 0.004 µg/mL (≈ 0.00938 µM)
  MIC90: 0.004 µg/mL (≈ 0.00938 µM)
Streptococcus salivarius
  MIC50: 0.125 µg/mL (≈ 0.293 µM)
  MIC90: 0.25 µg/mL (≈ 0.586 µM)
Streptococcus mitis
  MIC50: 0.125 µg/mL (≈ 0.293 µM)
  MIC90: 0.25 µg/mL (≈ 0.586 µM)
[21]
  MIC50: 2 µg/mL (≈ 4.69 µM)
  MIC90: 4 µg/mL (≈ 9.38 µM)
